According to ChEMBL document CHEMBL5154634, “A Modular Synthetic Route Involving N-Aryl-2-nitrosoaniline Intermediates Leads to a New Series of 3-Substituted Halogenated Phenazine Antibacterial Agents” (J Med Chem, 2021):
In brackets after ≈: the same amount, converted by molar mass.

Assays:
[1] = system: Enterococcus faecium; experiment: Antibacterial activity against vancomycin-resistant Enterococcus faecium ATCC 700221 assessed as bacterial growth inhibition incubated for 16 hrs by broth microdilution susceptibility test; type: functional
Procedure, shortened: (§1)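 CLSI broth microdilution with 11 twofold dilutions (0.05–50 μM). Medium was LB for the staphylococci and BHI for VRE 700221. About 10^5 cells per well from a log-phase culture. […] DMSO vehicle up to 0.5% v/v. At least three independent experiments.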

[2] = system: Staphylococcus aureus; experiment: Antibacterial activity against methicillin-resistant Staphylococcus aureus BAA-1707 assessed as bacterial growth inhibition incubated for 16 hrs by broth microdilution susceptibility test; type: functional
Procedure, shortened: (§2)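 CLSI broth microdilution with 11 twofold dilutions (0.05–50 μM). About 10^5 cells per well from a log-phase culture. DMSO vehicle up to 0.5% v/v. At least three independent experiments.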

[3] = system: Erythrocyte; experiment: Hemolytic activity against human RBC at 200 uM measured after 1 hr; type: toxicity, cell-based
Procedure, shortened: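 2% hRBCs exposed to compound at 200 μM final, added from DMSO stock, for 1 h at 37 °C. Supernatant OD read at 405 nm. Hemolysis normalized between DMSO (0%) and Triton X (100%); three independent experiments.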

[4] = system: HepG2; experiment: Cytotoxicity against human HepG2 cells assessed as reduction in cell viability […] by Alamar blue assay; type: toxicity, cell-based
[5] = system: Staphylococcus epidermidis; experiment: Bactericidal activity against methicillin-resistant Staphylococcus epidermidis ATCC 35984 planktonic cells assessed as planktonic eradication incubated for 24 hrs followed by incubation for overnight in fresh medium by Calgary biofilm device assay; type: functional
Procedure, shortened: (§3)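 Calgary biofilm device. Biofilms grown 24 h at 37 °C in TSB with 0.5% glucose, then challenged 24 h with twofold compound dilutions. 20 μL of challenge medium transferred into fresh TSB with 0.5% glucose and incubated overnight at 37 °C. MBC is the concentration with no visible turbidity. At least three independent experiments.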

[6] = system: Staphylococcus epidermidis; experiment: Antibacterial activity against methicillin-resistant Staphylococcus epidermidis ATCC 35984 assessed as bacterial growth inhibition incubated for 16 hrs by broth microdilution susceptibility test; type: functional; procedure, shortened: as §2
[7] = system: Enterococcus faecalis; experiment: Antibacterial activity against Enterococcus faecalis OG1RF ATCC 47077 assessed as bacterial growth inhibition incubated for 16 hrs by broth microdilution susceptibility test; type: functional
[8] = system: Mycobacterium tuberculosis; experiment: Antibacterial activity against Mycobacterium tuberculosis CDC1551 assessed as bacterial growth inhibition incubated for 5 days by luminescence based analysis; type: functional; settings: CDC1551, 120 h, time 5 day
Procedure, shortened: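 Bioluminescent Mtb-lux CDC1551 reporter grown in Middlebrook 7H9 with 0.05% Tween 80, 10% OADC and kanamycin to OD600 0.4–0.8, then diluted to OD600 0.02. Added to twofold drug dilutions (0.003–200 μM). Incubated 5 days at 37 °C, 5% CO2. Luminescence read against 1% DMSO and 10 μM rifampicin controls to give % growth inhibition. MIC taken from a modified Gompertz fit.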

[9] = system: Enterococcus faecium; experiment: Antibiofilm activity against methicillin-resistant vancomycin-resistant Enterococcus faecium ATCC 700221 biofilms assessed as biofilm eradication incubated for 24 hrs followed by incubation for 24 hrs in fresh medium by Calgary biofilm device assay; type: functional
Procedure, shortened: (§4)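 Calgary biofilm device. Mid-log culture diluted 1000-fold in TSB with 0.5% glucose; biofilms grown on pegs 24 h at 37 °C. Pegs washed and challenged with twofold compound dilutions for 24 h at 37 °C, then moved to fresh medium for 24 h. MBEC is the lowest concentration leaving wells non-turbid. At least three independent experiments.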

[10] = system: Enterococcus faecium; experiment: Bactericidal activity against methicillin-resistant vancomycin-resistant Enterococcus faecium ATCC 700221 planktonic cells assessed as planktonic eradication incubated for 24 hrs followed by incubation for overnight in fresh medium by Calgary biofilm device assay; type: functional; procedure, shortened: as §3
[11] = system: J774; experiment: Cytotoxicity against mouse J774 cells assessed as reduction in cell viability […] by Alamar blue assay; type: toxicity, cell-based
[12] = system: Staphylococcus aureus; experiment: Antibacterial activity against methicillin-resistant Staphylococcus aureus BAA-44 assessed as bacterial growth inhibition incubated for 16 hrs by broth microdilution susceptibility test; type: functional; procedure, shortened: as §1
[13] = system: Staphylococcus aureus; experiment: Antibiofilm activity against methicillin-resistant Staphylococcus aureus BAA-1707 biofilms assessed as biofilm eradication incubated for 24 hrs followed by incubation for 24 hrs in fresh medium by Calgary biofilm device assay; type: functional; procedure, shortened: as §4
[14] = system: HeLa; experiment: Cytotoxicity against human HeLa cells assessed as reduction in cell viability incubated for 24 hrs by LDH release assay; type: toxicity, cell-based
Procedure, shortened: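 HeLa cells in DMEM with 10% FBS, treated at 70–80% confluence with 25, 50 and 100 μM for 24 h. LDH in supernatant measured by 30 min reaction at room temperature, then stop solution and absorbance at 490 nm. Controls: 2% Triton X-100 (maximum), medium only, DMSO vehicle. Three independent experiments.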

[15] = system: Staphylococcus aureus; experiment: Bactericidal activity against methicillin-resistant Staphylococcus aureus BAA-1707 planktonic cells assessed as planktonic eradication incubated for 24 hrs followed by incubation for overnight in fresh medium by Calgary biofilm device assay; type: functional; procedure, shortened: as §3
[16] = system: Staphylococcus epidermidis; experiment: Antibiofilm activity against methicillin-resistant Staphylococcus epidermidis ATCC 35984 biofilms assessed as biofilm eradication incubated for 24 hrs followed by incubation for 24 hrs in fresh medium by Calgary biofilm device assay; type: functional; procedure, shortened: as §4
[17] = system: Enterococcus faecalis; experiment: Bactericidal activity against […] Enterococcus faecalis OG1RF ATCC 47077 planktonic cells assessed as planktonic eradication incubated for 24 hrs followed by incubation for overnight in fresh medium by Calgary biofilm device assay; type: functional
Procedure, shortened: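 Calgary biofilm device in BHI. Biofilms grown 24 h at 37 °C and challenged 24 h with twofold compound dilutions. Challenge medium subcultured 1:10 into fresh BHI overnight at 37 °C. MBC is the concentration with no turbidity. At least three independent experiments.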

[18] = system: Enterococcus faecalis; experiment: Antibiofilm activity against Enterococcus faecalis OG1RF ATCC 47077 biofilms assessed as biofilm eradication incubated for 24 hrs followed by incubation for 24 hrs in fresh medium by Calgary biofilm device assay; type: functional
Procedure, shortened: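 Calgary biofilm device. Biofilms grown 24 h at 37 °C in BHI from mid-log culture diluted 1000-fold. Pegs washed and then challenged 24 h with twofold serial dilutions. Pegs moved to fresh BHI for 24 h recovery. MBEC = lowest concentration leaving no turbidity; at least three independent experiments.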

Oc1c(Br)cc(Br)c2nc3cc(Cl)ccc3nc12 was tested, and the MIC [2] was 0.1 µM (≈ 0.0388 µg/mL).

For Cc1ccc2nc3c(O)c(Br)c(Cl)c(Br)c3nc2c1C, the MIC [1] was 0.08 µM (≈ 0.0333 µg/mL), the Activity [3] was “<= 1%” and the IC50 [4] was greater than 200 µM. The MBC [5] was 3.13 µM (≈ 1.3 µg/mL), the MIC [6] was no more than 0.05 µM and the MIC [7] was 0.2 µM (≈ 0.0833 µg/mL). The MIC [2] was 0.05 µM (≈ 0.0208 µg/mL), the MIC [8] was 3.62 µM (≈ 1.51 µg/mL) and the MBEC [9] was 0.3 µM. It also gave an MBC [10] of 0.78 µM (≈ 0.325 µg/mL) and an IC50 [11] greater than 200 µM.

Cc1cccc2nc3c(O)cc(Cl)cc3nc12 was tested, and the MIC [1] was 3.13 µM (≈ 0.766 µg/mL) and the MIC [6] was […].

Cc1cccc2nc3c(O)c(Br)cc(Br)c3nc12 gave an MIC [2] of 0.3 µM (≈ 0.11 µg/mL).

Oc1cc(Cl)cc2nc3ccc(I)cc3nc12 showed an MIC [1] of 3.13 µM (≈ 1.12 µg/mL), an Activity [3] of 1.9% and an MIC [12] of 1.56 µM (≈ 0.556 µg/mL). It also gave an MBEC [13] of 37.5 µM, an MIC [2] of 0.78 µM (≈ 0.278 µg/mL) and an IC50 [14] of 100 µM. For the same compound, the MBC [15] was 37.5 µM (≈ 13.4 µg/mL).

Work on CCCCCCCCCC(=O)N[C@@H](Cc1c[nH]c2ccccc12)C(=O)N[C@H](CC(N)=O)C(=O)N[C@@H](CC(=O)O)C(=O)N[C@@H]1C(=O)NCC(=O)N[C@@H](CCCN)C(=O)N[C@@H](CC(=O)O)C(=O)N[C@H](C)C(=O)N[C@@H](CC(=O)O)C(=O)NCC(=O)N[C@H](CO)C(=O)N[C@@H]([C@H](C)CC(=O)O)C(=O)N[C@@H](CC(=O)c2ccccc2N)C(=O)O[C@@H]1C yielded an MBEC [13] greater than 2000 µM, an MBEC [9] of 93.8 µM and an MBC [10] of 375 µM (≈ 608 µg/mL).

Compound Oc1cc(Cl)cc2nc3c(Oc4ccccc4)cccc3nc12 has an MIC [12] of 3.13 µM (≈ 1.01 µg/mL), an MIC [6] of 3.13 µM (≈ 1.01 µg/mL) and an MIC [2] of 3.13 µM (≈ 1.01 µg/mL).

With Oc1c(Br)c(Cl)c(Br)c2nc3ccc(I)cc3nc12 the Activity [3] was 3%, the MBC [5] was 6.25 µM (≈ 3.21 µg/mL) and the MBEC [16] was 6.25 µM. For the same compound, the MIC [6] was 0.3 µM (≈ 0.154 µg/mL), the MIC [7] was 1.56 µM (≈ 0.802 µg/mL) and the MIC [2] was 0.15 µM (≈ 0.0772 µg/mL). It also gave an MBEC [9] of 3.13 µM, an MBC [15] of 12.5 µM (≈ 6.43 µg/mL) and an MBC [10] of 4.69 µM (≈ 2.41 µg/mL).

Work on Oc1cc(Cl)cc2nc3ccc(F)cc3nc12 yielded an MIC [2] of 6.25 µM (≈ 1.55 µg/mL).

Work on Cc1ccc2nc3c(O)cc(Cl)cc3nc2c1C yielded an MIC [1] of 3.13 µM (≈ 0.81 µg/mL), an MIC [12] of 2.35 µM (≈ 0.608 µg/mL) and an MIC [6] of 2.35 µM (≈ 0.608 µg/mL). It also gave an MIC [7] of 12.5 µM (≈ 3.23 µg/mL) and an MIC [2] of 2.35 µM (≈ 0.608 µg/mL).

For Oc1c(Br)c(Cl)c(Br)c2nc3c(Br)cccc3nc12, the MBC [17] was 6.25 µM (≈ 2.92 µg/mL), the MIC [1] was 0.15 µM (≈ 0.0701 µg/mL) and the Activity [3] was “<= 1%”. It also gave an IC50 [4] greater than 200 µM, an MBEC [16] of […] and an MIC [12] of 0.2 µM (≈ 0.0935 µg/mL). The MIC [6] was 0.1 µM (≈ 0.0467 µg/mL), the MBEC [13] was 6.25 µM and the IC50 [14] was 100 µM. The MIC [8] was 3.91 µM (≈ 1.83 µg/mL), the MBEC [9] was 0.3 µM and the MBC [15] was 3.13 µM (≈ 1.46 µg/mL). For the same compound, the IC50 [11] was greater than 200 µM.

In the case of O=C(O)CN(CCN(CC(=O)O)CC(=O)O)CC(=O)O [EDETIC ACID], the MBC [17] is reported as greater than 2000 µM, the Activity [3] is reported as “<= 1%” and the MBEC [18] is reported as greater than 2000 µM. It also gave an MIC [12] of 125 µM (≈ 36.5 µg/mL), an MIC [7] of 500 µM (≈ 146 µg/mL) and an MBEC [13] greater than 2000 µM.

Work on Oc1c(Br)c(Cl)c(Br)c2nc3ccc(Br)cc3nc12 yielded an MIC [1] of 0.3 µM (≈ 0.14 µg/mL), an Activity [3] of 5.1% and an MBC [5] of 6.25 µM (≈ 2.92 µg/mL). The MBEC [16] was 6.25 µM, the MIC [12] was 1.56 µM (≈ 0.729 µg/mL) and the MIC [6] was 0.1 µM (≈ 0.0467 µg/mL). The MIC [7] was 0.78 µM (≈ 0.365 µg/mL), the MBEC [13] was 12.5 µM and the MBC [15] was 12.5 µM (≈ 5.84 µg/mL). It also gave an MBC [10] of 4.69 µM (≈ 2.19 µg/mL).

Cc1cccc2nc3c(O)c(Br)c(SCCO)c(Br)c3nc12 gave an MIC [1] of 12.5 µM (≈ 5.55 µg/mL), an MIC [12] of 6.25 µM (≈ 2.78 µg/mL) and an MIC [2] of 6.25 µM (≈ 2.78 µg/mL).

For Oc1c(Br)c(Cl)c(Br)c2nc3ccc(F)cc3nc12, the MIC [1] was 0.78 µM (≈ 0.317 µg/mL), the Activity [3] was “<= 1%” and the IC50 [4] was greater than 200 µM. The MBC [5] was 12.5 µM (≈ 5.08 µg/mL), the MBEC [16] was 12.5 µM and the MIC [12] was 0.2 µM (≈ 0.0813 µg/mL). For the same compound, the MIC [2] was 0.15 µM (≈ 0.061 µg/mL), the IC50 [14] was greater than 25 µM and the MIC [8] was 1.71 µM (≈ 0.695 µg/mL). It also gave an MBC [15] of 12.5 µM (≈ 5.08 µg/mL), an MBC [10] of 3.13 µM (≈ 1.27 µg/mL) and an IC50 [11] greater than 200 µM.

With Oc1cc(Cl)cc2nc3ccc(Br)cc3nc12 the MIC [1] was greater than 50 µM, the MIC [6] was greater than 50 µM and the MIC [2] was 9.38 µM (≈ 2.9 µg/mL).

For Oc1cccc2nc3ccccc3nc12, the MIC [1] was greater than 50 µM, the MIC [12] was 50 µM (≈ 9.81 µg/mL) and the MIC [6] was 37.5 µM (≈ 7.36 µg/mL). It also gave an MIC [7] greater than 50 µM and an MIC [2] of 50 µM (≈ 9.81 µg/mL).
